A selection: hits, their analogues and other compounds. The true share with any hit is near 3.5%.
RGS4 pot: potentiators or activators of RGS4; HEK293 M3R/inducible RGS4, carbachol calcium flux Fluo4; hits give low values; B-score at 10 µM; AID 463111; actives 0.92% (n = 310,000);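 active = B-score of the integrated calcium signal more than 4 SD below the library mean, with starting fluorescence not abnormally high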;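 also: negative B-score means reduced calcium response which marks RGS4 activation or potentiation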
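Assay system: HEK293 FlpIn-TREx cells, stable M3R, doxycycline-inducible RGS4 / Probe or stimulus: carbachol, ECmax concentration / Times: overnight RGS4 induction, 30 min dye load 37 °C, 20 min compound RT / Signal: kinetic calcium fluorescence imaging with Fluo4-AM dye, 2 µM / Measure: Agonist-evoked peak-minus-minimum fluorescence over baseline, integrated ratio, B score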
MrgX1 PAM: human MrgX1 positive allosteric modulation, primary screen. B-score at 10 µM. actives 0.63% (n = 310,000). AID 588675. MrgX1-HEK293, Fluo-4 calcium flux, FDSS; hits give high values;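 active = plate-corrected calcium response at least 3 library SD above typical, normal starting fluorescence, not activating the receptor alone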;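 also: compound read alongside a low EC10 to EC30 dose of BAM8-22 agonist; peak minus trough fluorescence over baseline measured at the second addition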
Target sequence (Q96LB2 whole entry, looked up): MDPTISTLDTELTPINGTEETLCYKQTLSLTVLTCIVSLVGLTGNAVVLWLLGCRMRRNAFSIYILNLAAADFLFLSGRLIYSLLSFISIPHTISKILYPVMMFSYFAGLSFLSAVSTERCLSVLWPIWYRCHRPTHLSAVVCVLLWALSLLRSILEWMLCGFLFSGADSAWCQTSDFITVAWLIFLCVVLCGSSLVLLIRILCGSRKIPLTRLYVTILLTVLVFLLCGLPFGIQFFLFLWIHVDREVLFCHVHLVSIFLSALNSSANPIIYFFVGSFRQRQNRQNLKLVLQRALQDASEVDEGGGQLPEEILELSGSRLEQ
RGS4 inh: human RGS4 inhibition | P49798 | HEK293 M3R/RGS4 inducible, Fluo-4 calcium flux; hits give high values; triggered by carbachol at its EC20 | B-score at 10 µM | actives 0.45% (n = 310,000) | AID 463165;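 active = B-score, a plate-corrected calcium signal, over three deviations above library mean, with baseline fluorescence within five deviations of library mean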;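 also: RGS4 expression induced by doxycycline in cells with stable M3 receptor; B-score is computed from the integrated fluorescence ratio over baseline after carbachol; higher B-score means a larger calcium signal and so more RGS4 inhibition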
Target sequence (P49798 whole entry, looked up): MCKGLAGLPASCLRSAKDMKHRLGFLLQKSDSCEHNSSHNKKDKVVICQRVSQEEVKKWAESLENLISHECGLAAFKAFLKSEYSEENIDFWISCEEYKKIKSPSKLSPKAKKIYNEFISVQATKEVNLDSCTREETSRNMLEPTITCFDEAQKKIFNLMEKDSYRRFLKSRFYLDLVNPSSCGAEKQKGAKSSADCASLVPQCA
MrgX1 antag: blocks BAM8-22 activation of human MrgX1 receptor; Q96LB2; MRGX1-HEK293 calcium flux, Fluo-4, BAM8-22 antagonism; hits give low values; B-score at 10 µM; actives 1.3% (n = 310,000); AID 588676;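 active = calcium-response B-score plate-corrected more than 3 library SD below zero, starting fluorescence within 5 deviations, no agonist response on first addition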;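 also: peak minus trough fluorescence over baseline after final BAM8-22 challenge near maximal dose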
MrgX1 agonist: activates human MrgX1 receptor signaling | MrgX1-HEK293 cells, Fluo-4 calcium fluorescence, agonist mode; hits give high values | B-score at 10 µM | actives 0.44% (n = 310,000) | Q96LB2 | AID 588627;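 active = calcium response B-score plate-corrected fluorescence ratio at least 3 library SD, with starting fluorescence B-score inside 5 SD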
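Material – MrgX1-expressing HEK293 cells · Input – 15,000 cells seeded per well · Dosing – compound as first of three additions · Times – overnight seeding, then 1 h dark dye loading · Measured by – kinetic Fluo-4 NW fluorescence of intracellular calcium · Read-out – B-scored fluorescence response ratio · Benchmarks – positive and negative control wells on each plate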
Each line names hits and unclear results; the compound was inactive in the other large screens; ! = not confirmed by another sample.

COc1ccc(-c2nnc(SCc3c(C)noc3C)n2N)cc1OC	none
COc1cc(C(=O)NCCOc2ccccc2)c(Br)c(OC)c1OC	none
Cc1c(NS(=O)(=O)c2ccc(Cl)c(C(=O)OCC(=O)NCc3ccco3)c2)c(=O)n(-c2ccccc2)n1C	none
N#Cc1ccc(C(=O)Nc2nnc(-c3cccs3)o2)cc1	none
S=C(NCCc1ccccc1)Nc1ccc(N2CCCCC2)cc1	none
O=c1c2ccccc2nc(N2CCN(c3ccccc3)CC2)n1Cc1ccccc1	none
O=C1Cc2ccccc2C(=O)N1CCc1ccccc1	MrgX1 antag -5.2
O=C(c1ccc([N+](=O)[O-])cc1)N(Cc1ccc(Cl)cc1)N1C(=O)CCCC1=O	MrgX1 agonist 54
CCc1nnc(NC(=O)CSc2nc(C)cc(C)c2C#N)s1	none
COc1ccc(-n2c(-c3ccc(Cl)cc3)c[n+]3c2CCc2ccccc2-3)cc1	none
Cc1cc(C)c2nc(C)cc(N/N=C/c3ccc(O)cc3)c2c1	RGS4 pot -7.4
CCCC(=O)OCCNC(=O)c1cc2ccccc2oc1=O	MrgX1 antag -5.39
C/C(=N\OCc1nc2ccccc2c(=O)n1/N=C/c1cc([N+](=O)[O-])ccc1O)c1ccccc1	MrgX1 PAM 7.34
COc1cc(NC(=O)c2ccc3c(c2)S(=O)(=O)N=C2CCCCCN23)cc(OC)c1	none
Cc1ccc(C(C(=O)NCc2ccccc2)N(Cc2cccs2)C(=O)c2ccc3c(c2)OCCO3)cc1 (stereo not given)	none
CC(NC(=O)c1ccc(F)cc1F)C1CC2CCC1C2 (stereo not given)	none
COc1ccc(/C=C2\COc3ccccc3C2=O)cc1OC	none
CC(C)(C)c1cc(C(=O)NNC(=O)Nc2cccc(Cl)c2)n(Cc2ccccc2)n1	none
Cc1ccc(S(=O)(=O)c2c(N)n(Cc3ccco3)c3nc4ccccc4nc23)cc1C	MrgX1 antag -4.8
N#C/C(=C\c1ccc(Cl)cc1)c1nc(-c2ccco2)cs1	MrgX1 antag -6.2
CCOC(=O)c1ccc(NC(=O)c2ccccc2[N+](=O)[O-])cc1	none
O=C(COc1ccccc1[N+](=O)[O-])Nc1ccc(N2CCN(C(=O)c3cccs3)CC2)cc1	none
N#Cc1c(N2CCSCC2)nsc1-c1ccccc1Cl	none
Cn1c(Cc2ccccc2)nnc1SCC(=O)Nc1ccc(N2CCOCC2)cc1	none
Cc1coc2cc3oc(=O)c(CCC(=O)NC4CC4)c(C)c3cc12	MrgX1 PAM 9.4
O=c1c2ccccc2nnn1CSc1nnc(-c2cccc(S(=O)(=O)N3CCCCC3)c2)o1	RGS4 pot -7.9
CCOC(=O)Cc1csc(NS(=O)(=O)c2ccc3ccccc3c2)n1	none
CCOC(=O)C1=C(COCCN)NC(C)=C(C(=O)OC)C1c1ccccc1Cl (stereo not given)	MrgX1 agonist 27!
Clc1ccc(CSc2cc3c(nn2)-c2ccccc2CC3)cc1Cl	RGS4 pot -8.1
N#C/C(=C/c1ccc(N2CCCCC2)o1)C(=O)Nc1ccc(Cl)cc1	MrgX1 antag -7.83
COC(=O)CCC(=O)OC1(C)C(=O)C2=CN(Cc3ccc(OC)cc3)C(c3ccc(OC)cc3)=CC2=C(Br)C1=O (stereo not given)	MrgX1 antag -4.9
CCC1CCCCN1CCCNC(=O)CSc1nc2nc(C)c(Cc3ccccc3Cl)c(C)n2n1 (stereo not given)	RGS4 pot -7
COc1ccc(CN(C)C(=O)c2cc(-c3ccccc3)nc3ccc(C)cc23)c(OC)c1OC	RGS4 pot -7.2
COc1cc(C2Oc3cc(C4Oc5cc(O)cc(O)c5C(=O)C4O)ccc3OC2CO)ccc1O (stereo not given)	MrgX1 PAM 8.8
Cc1nc2c3ccccc3n(Cc3ccccc3F)c2s1	none
CCOc1ccc(OCCN2CCCCC2)cc1	none
O=C(COc1ccc(Cl)cc1Cl)NNC(=S)NCc1ccco1	RGS4 pot -7.1, MrgX1 PAM 13
COc1ccc(CCNC/C=C/c2ccccc2)cc1	none
CCN=c1scc(-c2ccccc2)n1/N=C/c1ccccn1	MrgX1 PAM 11.7
Cc1ccc(C(=O)Nc2cccc(NC(=O)c3ccc(C)o3)n2)o1	none
COC(=O)c1cc(NC(=O)Cn2c(=O)oc3ccccc32)cc(C(=O)OC)c1	none
O=C(N/N=C/c1cccnc1)c1sc2ccccc2c1Cl	none
Cc1cccc(C)c1NC(=O)CNC(=O)c1ccc2nc[nH]c2c1	none
O=C1OC(c2cccs2)=N/C1=C\c1ccc(-c2cccc(Cl)c2)o1	MrgX1 antag -5.11
CCn1cc(C(=O)N(C)c2ccccc2F)c2cc(OC)c(OC)cc2c1=O	none
CCOC(=O)C1(Cc2ccccc2C)CCCN(C(=O)c2ccc3nccnc3c2)C1 (stereo not given)	RGS4 pot -7.1
CCn1c(=O)c2c(nc3n2CCCN3CCc2ccc(OC)c(OC)c2)n(C)c1=O	none
O=C1C=CC(=O)N1c1cccc(-c2ccccc2)c1	RGS4 pot -9.5
COc1ccc(NC(=O)CC2(CC(=O)O)CCCC2)cn1	none
C/C(CC(=O)Nc1cc(C)ccn1)=N\NC(=O)c1ccc(C(C)(C)C)cc1	none
COc1cc(/C=C(\C#N)C(=O)NC2CCCCC2C)ccc1OS(=O)(=O)c1ccc(C)cc1 (stereo not given)	none
Cn1c2ccccc2c(=O)c2c(=O)n(C3CCCCCC3)c(C3CCCCC3)nc21	none (no result: MrgX1 PAM, MrgX1 antag, MrgX1 agonist)
CC(=O)c1cccc(Nc2nc(-c3sc(N)nc3C)cs2)c1	RGS4 pot -7.2
Cc1nn(CC(=O)N2CCN(c3cccc(C(F)(F)F)c3)CC2)c(=O)c2cccn12	none
Cc1ccc(-n2nc3c(=O)n(CCCC(=O)NCc4ccc(C)o4)nc(C)c3c2C)cc1	none
CCOC(=O)c1cc(C#N)c(N2CCN(c3ccc(OC)cc3)CC2)[nH]c1=O	none
O=C(NCc1cccnc1)C1CC(c2ccc(F)cc2)=NO1 (stereo not given)	none
CCOc1cc(/C=C(\C#N)C(=O)Nc2ccccc2C(=O)O)ccc1OC(=O)c1ccc(C)cc1	MrgX1 antag -4.9
CC(=O)Nc1ccc(-c2csc(NC(=O)C3=COCCO3)n2)cc1	none
COn1c(-c2ccccc2)c(C=O)c2ccccc21	MrgX1 PAM 19
OC1(CC#CCN2CCCCC2)c2ccccc2-c2ccccc21	none
O=c1c2ccccc2nc(COc2ccccc2)n1/N=C/c1ccc(O)cc1O	RGS4 pot -7.81
CC(=O)/C(=N/Nc1ccc(Br)cc1)N1CCCc2ccccc21	RGS4 pot -7.7
Cn1nc(C(=O)NNC(=O)c2ccc(Cl)cc2)ccc1=O	none
COc1ccc(CCNC(=O)c2ccc3nc(-c4ccco4)c(-c4ccco4)nc3c2)cc1OC	MrgX1 antag -4.6 (no result: RGS4 pot, RGS4 inh)
Cc1ccsc1/C=c1\sc2ncnn2c1=O	MrgX1 PAM 6.6
COc1cccc(C=O)c1OCCCOc1cccc2cccnc12	MrgX1 agonist 33

Compound activity as filed in PubChem BioAssay.
